Assay results taken from ChEMBL document CHEMBL3865832, “Rhizovarins A-F, Indole-Diterpenes from the Mangrove-Derived Endophytic Fungus Mucor irregularis QEN-189” (J Nat Prod, 2016).
pIC50: −log10 of the molar value. Structures can show the parent of a compound that is named as a salt.

Key:
[1] = Cytotoxicity against human HL60 cells after 48 hrs by MTT assay; format: functional, cell-based; conditions: HL-60, 48 h
In short: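 HL-60 human leukemia cells; viability read by MTT reduction, with adriamycin as positive control.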

[2] = Cytotoxicity against human A549 cells after 48 hrs by SRB assay; format: functional, cell-based; conditions: A549, 48 h
In short: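 A549 human lung adenocarcinoma cells; cytotoxicity read by sulforhodamine B (SRB) staining, with adriamycin as positive control.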

C=C(C)[C@H]1O[C@H]2CC[C@@]3(C)[C@@](O)(CC[C@H]4[C@@H]5OC(C)(C)[C@H]6C[C@@H]7C(=C)Cc8c(Cl)cc9[nH]c(c5c9c8[C@@]76O)[C@@]43C)[C@]23O[C@@H]3[C@H]1O
pIC50 [1]: 5.15 | pIC50 [2]: 5.08

C=C(C)[C@H]1O[C@H]2CC[C@@]3(C)[C@@](O)(CC[C@H]4[C@@H]5OC(C)(C)[C@H]6C[C@@H]7C(=C)Cc8ccc9[nH]c(c5c9c8[C@@]76O)[C@@]43C)[C@]23O[C@@H]3[C@H]1O
pIC50 [1]: < 5.00 | pIC50 [2]: < 5.00

C=C(C)[C@H]1O[C@H]2CC[C@@]3(C)[C@@](O)(CC[C@H]4Cc5c([nH]c6ccccc56)[C@@]43C)[C@]23O[C@@H]3[C@H]1O
pIC50 [1]: < 5.00 | pIC50 [2]: < 5.00

C=C1Cc2ccc3[nH]c4c5c3c2[C@H]2[C@@H]1C[C@@H]2C(C)(C)O[C@H]5[C@@H]1CC[C@@]2(O)C3=C[C@@H](O)[C@@H](C(=C)C)O[C@H]3CC[C@]2(C)[C@@]41C
pIC50 [1]: < 5.00 | pIC50 [2]: < 5.00

C=C(C)[C@H]1O[C@H]2CC[C@@]3(C)[C@@](O)(CC[C@]4(OC)O[C@@H]5OC(C)(C)[C@H]6C[C@@H]7C(=C)Cc8c(Cl)cc9[nH]c(c5c9c8[C@@]76O)[C@@]43C)[C@]23O[C@@H]3[C@H]1O
pIC50 [1]: 5.30 | pIC50 [2]: 5.20

CC(C)(O)[C@H]1O[C@H]2CC[C@@]3(C)[C@@H](CC[C@H]4Cc5c([nH]c6ccccc56)[C@@]43C)C2=C[C@H]1O
pIC50 [1]: 5.59 | pIC50 [2]: 5.34

C=C1Cc2ccc3[nH]c4c(c3c2[C@H]2[C@@H]1C[C@@H]2C(C)(C)O)[C@@H](OC)[C@@H]1CC[C@@]2(O)[C@@]35O[C@@H]3[C@@H](O)[C@@H](C(=C)C)O[C@H]5CC[C@]2(C)[C@@]41C
pIC50 [1]: < 5.00 | pIC50 [2]: 5.04

C=C1Cc2ccc3[nH]c4c(c3c2[C@H]2[C@@H]1C[C@@H]2C(C)(C)O)C[C@@H]1CC[C@@]2(O)C3=C[C@@H](O)[C@@H](C(=C)C)O[C@H]3CC[C@]2(C)[C@@]41C
pIC50 [1]: < 5.00 | pIC50 [2]: < 5.00

C=C(C)[C@H]1O[C@H]2CC[C@@]3(C)[C@@](O)(CC[C@]4(OC)O[C@@H]5OC(C)(C)[C@H]6C[C@@H]7C(=C)Cc8ccc9[nH]c(c5c9c8[C@@]76O)[C@@]43C)[C@]23O[C@@H]3[C@H]1O
pIC50 [1]: < 5.00 | pIC50 [2]: < 5.00

C=C(C)[C@H]1O[C@H]2CC[C@@]3(C)[C@@](O)(CC[C@]4(O)O[C@@H]5OC(C)(C)[C@H]6C[C@@H]7C(=C)Cc8c(Cl)cc9[nH]c(c5c9c8[C@@]76O)[C@]34C)[C@]23O[C@@H]3[C@H]1O
pIC50 [1]: 5.02 | pIC50 [2]: 4.94

C=C(C)[C@H]1O[C@H]2CC[C@@]3(C)[C@@](O)(CC[C@H]4Cc5c([nH]c6ccccc56)[C@@]43C)C2=C[C@H]1O
pIC50 [1]: < 5.00 | pIC50 [2]: < 5.00

C=C(C)[C@@H]1CC=C2[C@H](CC[C@@]3(C)[C@@]2(O)CC[C@H]2Cc4c([nH]c5ccc6c(c45)[C@@H]4[C@@H](C(C)(C)O)C[C@@H]4C6(C)C)[C@@]23C)O1
pIC50 [1]: < 5.00 | pIC50 [2]: < 5.00

CC(=O)OC(C)(C)[C@H]1O[C@H]2CC[C@@]3(C)[C@@H](CC[C@H]4Cc5c([nH]c6ccccc56)[C@@]43C)C2=CC1=O
pIC50 [1]: < 5.00 | pIC50 [2]: < 5.00

C=C(C)[C@H]1C[C@H](C(C)(C)O)[C@H]1c1cccc2c1C(=O)C[C@@H]1CC[C@@]3(O)C4=C[C@@H](O)[C@@H](C(=C)C)O[C@H]4CC[C@]3(C)[C@@]1(C)C(=O)N2
pIC50 [1]: < 5.00 | pIC50 [2]: < 5.00

COc1cccc2c1C(=O)c1c(O)c3c(c(O)c1C2=O)C[C@@](O)(C(=O)CO)C[C@@H]3O[C@H]1C[C@H](N)[C@H](O)[C@H](C)O1 [DOXORUBICIN HYDROCHLORIDE]
pIC50 [1]: 7.17 | pIC50 [2]: 6.52

C=C1Cc2ccc3[nH]c4c5c3c2[C@H]2[C@@H]1C[C@@H]2C(C)(C)O[C@H]5[C@@H]1CC[C@@]2(O)[C@@]35O[C@@H]3[C@@H](O)[C@@H](C(=C)C)O[C@H]5CC[C@]2(C)[C@@]41C [PENITREM B]
pIC50 [1]: < 5.00 | pIC50 [2]: < 5.00

C=C1Cc2c(Cl)cc3[nH]c4c5c3c2[C@H]2[C@@H]1C[C@@H]2C(C)(C)O[C@H]5[C@@H]1CC[C@@]2(O)C3=C[C@@H](O)[C@@H](C(=C)C)O[C@H]3CC[C@]2(C)[C@@]41C [PENITREM C]
pIC50 [1]: 5.33 | pIC50 [2]: 5.10

C=C1Cc2c(Cl)cc3[nH]c4c5c3c2[C@H]2[C@@H]1C[C@@H]2C(C)(C)O[C@H]5[C@@H]1CC[C@@]2(O)[C@@]35O[C@@H]3[C@@H](O)[C@@H](C(=C)C)O[C@H]5CC[C@]2(C)[C@@]41C [PENITREM F]
pIC50 [1]: 5.48 | pIC50 [2]: 5.09
